≈ marks a conversion by molar mass, not a printed value.
Key:
Format in all cases: functional
Klebsiella pneumoniae [1] = assay: Antibacterial activity against KPC-2 producing Klebsiella pneumoniae isolate 212229 after 18 hrs in presence of BPL by CLSI broth microdilution method; details: isolate 212229, 18 h
Outline: (§1)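 CLSI broth microdilution against clinical isolates (ESBL E. coli, KPC-2 MDR K. pneumoniae, IMP-4 MDR P. aeruginosa; five per species). Iron limitation: Mueller-Hinton broth supplemented with 16 mg/liter 2,2'-bipyridyl to complex iron and induce iron uptake systems. Read-out: MIC.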

Escherichia coli [2] = assay: Selectivity index, ratio of MIC for against extended-spectrum beta-lactamase producing Escherichia coli isolate 106342 to MIC for extended-spectrum beta-lactamase producing Escherichia coli isolate 106342 in presence of BPL
Pseudomonas aeruginosa [3] = assay: Antibacterial activity against IMP-4 producing Pseudomonas aeruginosa isolate 207272 after 18 hrs by CLSI broth microdilution method; details: isolate 207272, 18 h
Escherichia coli [4] = assay: Antibacterial activity against extended-spectrum beta-lactamase producing Escherichia coli isolate 212648 after 18 hrs in presence of BPL by CLSI broth microdilution method; details: isolate 212648, 18 h; outline: as §1
Klebsiella pneumoniae [5] = assay: Antibacterial activity against KPC-2 producing Klebsiella pneumoniae isolate 212423 after 18 hrs in presence of BPL by CLSI broth microdilution method; details: isolate 212423, 18 h; outline: as §1
Klebsiella pneumoniae [6] = assay: Selectivity index, ratio of MIC for against KPC-2 producing Klebsiella pneumoniae isolate 212232 to MIC for against KPC-2 producing Klebsiella pneumoniae isolate 212232 in presence of BPL
Klebsiella pneumoniae [7] = assay: Antibacterial activity against KPC-2 producing Klebsiella pneumoniae isolate 212232 after 18 hrs by CLSI broth microdilution method; details: isolate 212232, 18 h
Pseudomonas aeruginosa [8] = assay: Antibacterial activity against IMP-4 producing Pseudomonas aeruginosa isolate 207272 after 18 hrs in presence of BPL by CLSI broth microdilution method; details: isolate 207272, 18 h; outline: as §1
Klebsiella pneumoniae [9] = assay: Selectivity index, ratio of MIC for against KPC-2 producing Klebsiella pneumoniae isolate 209735 to MIC for against KPC-2 producing Klebsiella pneumoniae isolate 209735 in presence of BPL
Klebsiella pneumoniae [10] = assay: Antibacterial activity against KPC-2 producing Klebsiella pneumoniae isolate 212229 after 18 hrs by CLSI broth microdilution method; details: isolate 212229, 18 h
Escherichia coli [11] = assay: Antibacterial activity against extended-spectrum beta-lactamase producing Escherichia coli isolate 209285 after 18 hrs by CLSI broth microdilution method; details: isolate 209285, 18 h
Escherichia coli [12] = assay: Antibacterial activity against extended-spectrum beta-lactamase producing Escherichia coli isolate 106342 after 18 hrs in presence of BPL by CLSI broth microdilution method; details: isolate 106342, 18 h; outline: as §1
Escherichia coli [13] = assay: Selectivity index, ratio of MIC for against extended-spectrum beta-lactamase producing Escherichia coli isolate 208687 to MIC for extended-spectrum beta-lactamase producing Escherichia coli isolate 208687 in presence of BPL
Pseudomonas aeruginosa [14] = assay: Antibacterial activity against IMP-4 producing Pseudomonas aeruginosa isolate 209321 after 18 hrs in presence of BPL by CLSI broth microdilution method; details: isolate 209321, 18 h; outline: as §1
Escherichia coli [15] = assay: Selectivity index, ratio of MIC for against extended-spectrum beta-lactamase producing Escherichia coli isolate 212648 to MIC for extended-spectrum beta-lactamase producing Escherichia coli isolate 212648 in presence of BPL
Pseudomonas aeruginosa [16] = assay: Antibacterial activity against IMP-4 producing Pseudomonas aeruginosa isolate 209471 after 18 hrs in presence of BPL by CLSI broth microdilution method; details: isolate 209471, 18 h; outline: as §1
Escherichia coli [17] = assay: Selectivity index, ratio of MIC for against Escherichia coli isolate 210737 to MIC for Escherichia coli isolate 210737 in presence of BPL
Escherichia coli [18] = assay: Antibacterial activity against Escherichia coli isolate 210737 after 18 hrs by CLSI broth microdilution method; details: isolate 210737, 18 h
Pseudomonas aeruginosa [19] = assay: Antibacterial activity against IMP-4 producing Pseudomonas aeruginosa isolate 212886 after 18 hrs by CLSI broth microdilution method; details: isolate 212886, 18 h
Pseudomonas aeruginosa [20] = assay: Selectivity index, ratio of MIC for against IMP-4 producing Pseudomonas aeruginosa isolate 209471 to MIC for against IMP-4 producing Pseudomonas aeruginosa isolate 209471 in presence of BPL
Pseudomonas aeruginosa [21] = assay: Selectivity index, ratio of MIC for against IMP-4 producing Pseudomonas aeruginosa isolate 209321 to MIC for against IMP-4 producing Pseudomonas aeruginosa isolate 209321 in presence of BPL
Escherichia coli [22] = assay: Antibacterial activity against extended-spectrum beta-lactamase producing Escherichia coli isolate 209285 after 18 hrs in presence of BPL by CLSI broth microdilution method; details: isolate 209285, 18 h; outline: as §1
Escherichia coli [23] = assay: Antibacterial activity against extended-spectrum beta-lactamase producing Escherichia coli isolate 208687 after 18 hrs by CLSI broth microdilution method; details: isolate 208687, 18 h
Pseudomonas aeruginosa [24] = assay: Antibacterial activity against IMP-4 producing Pseudomonas aeruginosa isolate 208247 after 18 hrs in presence of BPL by CLSI broth microdilution method; details: isolate 208247, 18 h; outline: as §1
Pseudomonas aeruginosa [25] = assay: Antibacterial activity against IMP-4 producing Pseudomonas aeruginosa isolate 209321 after 18 hrs by CLSI broth microdilution method; details: isolate 209321, 18 h
Klebsiella pneumoniae [26] = assay: Antibacterial activity against KPC-2 producing Klebsiella pneumoniae isolate 212232 after 18 hrs in presence of BPL by CLSI broth microdilution method; details: isolate 212232, 18 h; outline: as §1
Klebsiella pneumoniae [27] = assay: Antibacterial activity against KPC-2 producing Klebsiella pneumoniae isolate 212423 after 18 hrs by CLSI broth microdilution method; details: isolate 212423, 18 h
Pseudomonas aeruginosa [28] = assay: Selectivity index, ratio of MIC for against IMP-4 producing Pseudomonas aeruginosa isolate 207272 to MIC for against IMP-4 producing Pseudomonas aeruginosa isolate 207272 in presence of BPL
Escherichia coli [29] = assay: Selectivity index, ratio of MIC for against extended-spectrum beta-lactamase producing Escherichia coli isolate 209285 to MIC for extended-spectrum beta-lactamase producing Escherichia coli isolate 209285 in presence of BPL
Pseudomonas aeruginosa [30] = assay: Antibacterial activity against IMP-4 producing Pseudomonas aeruginosa isolate 212886 after 18 hrs in presence of BPL by CLSI broth microdilution method; details: isolate 212886, 18 h; outline: as §1
Escherichia coli [31] = assay: Antibacterial activity against extended-spectrum beta-lactamase producing Escherichia coli isolate 208687 after 18 hrs in presence of BPL by CLSI broth microdilution method; details: isolate 208687, 18 h; outline: as §1
Klebsiella pneumoniae [32] = assay: Antibacterial activity against KPC-2 producing Klebsiella pneumoniae isolate 209632 after 18 hrs in presence of BPL by CLSI broth microdilution method; details: isolate 209632, 18 h; outline: as §1
Escherichia coli [33] = assay: Antibacterial activity against extended-spectrum beta-lactamase producing Escherichia coli isolate 106342 after 18 hrs by CLSI broth microdilution method; details: isolate 106342, 18 h
Klebsiella pneumoniae [34] = assay: Selectivity index, ratio of MIC for against KPC-2 producing Klebsiella pneumoniae isolate 209632 to MIC for against KPC-2 producing Klebsiella pneumoniae isolate 209632 in presence of BPL
Klebsiella pneumoniae [35] = assay: Antibacterial activity against KPC-2 producing Klebsiella pneumoniae isolate 209735 after 18 hrs in presence of BPL by CLSI broth microdilution method; details: isolate 209735, 18 h; outline: as §1
Klebsiella pneumoniae [36] = assay: Selectivity index, ratio of MIC for against KPC-2 producing Klebsiella pneumoniae isolate 212423 to MIC for against KPC-2 producing Klebsiella pneumoniae isolate 212423 in presence of BPL
Escherichia coli [37] = assay: Antibacterial activity against Escherichia coli isolate 210737 after 18 hrs in presence of BPL by CLSI broth microdilution method; details: isolate 210737, 18 h; outline: as §1
Klebsiella pneumoniae [38] = assay: Antibacterial activity against KPC-2 producing Klebsiella pneumoniae isolate 209735 after 18 hrs by CLSI broth microdilution method; details: isolate 209735, 18 h
Escherichia coli [39] = assay: Antibacterial activity against extended-spectrum beta-lactamase producing Escherichia coli isolate 212648 after 18 hrs by CLSI broth microdilution method; details: isolate 212648, 18 h
Klebsiella pneumoniae [40] = assay: Antibacterial activity against KPC-2 producing Klebsiella pneumoniae isolate 209632 after 18 hrs by CLSI broth microdilution method; details: isolate 209632, 18 h
Pseudomonas aeruginosa [41] = assay: Antibacterial activity against IMP-4 producing Pseudomonas aeruginosa isolate 208247 after 18 hrs by CLSI broth microdilution method; details: isolate 208247, 18 h
Pseudomonas aeruginosa [42] = assay: Antibacterial activity against IMP-4 producing Pseudomonas aeruginosa isolate 209471 after 18 hrs by CLSI broth microdilution method; details: isolate 209471, 18 h
Klebsiella pneumoniae [43] = assay: Selectivity index, ratio of MIC for against KPC-2 producing Klebsiella pneumoniae isolate 212229 to MIC for against KPC-2 producing Klebsiella pneumoniae isolate 212229 in presence of BPL

MIC (Klebsiella pneumoniae [1]): 2 µg/mL | MIC (Pseudomonas aeruginosa [3]): 64 µg/mL (≈ 104 µM) | MIC (Escherichia coli [4]): 0.5 µg/mL | MIC (Klebsiella pneumoniae [5]): 2 µg/mL | MIC (Klebsiella pneumoniae [7]): 4 µg/mL (≈ 6.51 µM) | MIC (Pseudomonas aeruginosa [8]): 64 µg/mL | MIC (Klebsiella pneumoniae [10]): 2 µg/mL (≈ 3.25 µM) | MIC (Escherichia coli [11]): 2 µg/mL (≈ 3.25 µM) | MIC (Escherichia coli [12]): 1 µg/mL | MIC (Pseudomonas aeruginosa [14]): 32 µg/mL | MIC (Pseudomonas aeruginosa [16]): 64 µg/mL | MIC (Escherichia coli [18]): 1 µg/mL (≈ 1.63 µM) | MIC (Pseudomonas aeruginosa [19]): > 64 µg/mL | MIC (Escherichia coli [22]): 0.5 µg/mL | MIC (Escherichia coli [23]): 2 µg/mL (≈ 3.25 µM) | MIC (Pseudomonas aeruginosa [24]): > 64 µg/mL | MIC (Pseudomonas aeruginosa [25]): 32 µg/mL (≈ 52.1 µM) | MIC (Klebsiella pneumoniae [26]): 0.5 µg/mL | MIC (Klebsiella pneumoniae [27]): 4 µg/mL (≈ 6.51 µM) | MIC (Pseudomonas aeruginosa [30]): > 64 µg/mL | MIC (Escherichia coli [31]): 1 µg/mL | MIC (Klebsiella pneumoniae [32]): > 64 µg/mL | MIC (Escherichia coli [33]): 2 µg/mL (≈ 3.25 µM) | MIC (Klebsiella pneumoniae [35]): > 64 µg/mL | MIC (Escherichia coli [37]): 1 µg/mL | MIC (Klebsiella pneumoniae [38]): > 64 µg/mL | MIC (Escherichia coli [39]): 2 µg/mL (≈ 3.25 µM) | MIC (Klebsiella pneumoniae [40]): > 64 µg/mL | MIC (Pseudomonas aeruginosa [41]): > 64 µg/mL | MIC (Pseudomonas aeruginosa [42]): 64 µg/mL (≈ 104 µM)
Compound: CC(C)C(O/N=C(\C(=O)N[C@@H]1C(=O)N(S(=O)(=O)O)[C@@H]1CN1CCNCC1)c1csc(N)n1)c1cc(=O)c(O)cn1O (stereo partly drawn)
Selectivity Index (Escherichia coli [2]): 2 | Selectivity Index (Klebsiella pneumoniae [6]): 8 | Selectivity Index (Klebsiella pneumoniae [9]): 1 - 8 | Selectivity Index (Escherichia coli [13]): 2 | Selectivity Index (Escherichia coli [15]): 4 | Selectivity Index (Escherichia coli [17]): 1 | Selectivity Index (Pseudomonas aeruginosa [20]): 1 | Selectivity Index (Pseudomonas aeruginosa [21]): 1 | Selectivity Index (Pseudomonas aeruginosa [28]): 1 | Selectivity Index (Escherichia coli [29]): 4 | Selectivity Index (Klebsiella pneumoniae [34]): 1 - 8 | Selectivity Index (Klebsiella pneumoniae [36]): 2 | Selectivity Index (Klebsiella pneumoniae [43]): 1
